Source: ChEMBL document CHEMBL4433203, “Design, synthesis, and evaluation of isoflavone analogs as multifunctional agents for the treatment of Alzheimer's disease” (Eur J Med Chem, 2019)
pIC50: −log10 of the molar value. Calls of active or inactive are those of the source. No cut-off for these calls is given here.

What was measured:
[1] = molecular target: T1, Acetylcholinesterase (Mus musculus) (UniProt P21836); settings: at 10 µM
T1 sequence (whole entry): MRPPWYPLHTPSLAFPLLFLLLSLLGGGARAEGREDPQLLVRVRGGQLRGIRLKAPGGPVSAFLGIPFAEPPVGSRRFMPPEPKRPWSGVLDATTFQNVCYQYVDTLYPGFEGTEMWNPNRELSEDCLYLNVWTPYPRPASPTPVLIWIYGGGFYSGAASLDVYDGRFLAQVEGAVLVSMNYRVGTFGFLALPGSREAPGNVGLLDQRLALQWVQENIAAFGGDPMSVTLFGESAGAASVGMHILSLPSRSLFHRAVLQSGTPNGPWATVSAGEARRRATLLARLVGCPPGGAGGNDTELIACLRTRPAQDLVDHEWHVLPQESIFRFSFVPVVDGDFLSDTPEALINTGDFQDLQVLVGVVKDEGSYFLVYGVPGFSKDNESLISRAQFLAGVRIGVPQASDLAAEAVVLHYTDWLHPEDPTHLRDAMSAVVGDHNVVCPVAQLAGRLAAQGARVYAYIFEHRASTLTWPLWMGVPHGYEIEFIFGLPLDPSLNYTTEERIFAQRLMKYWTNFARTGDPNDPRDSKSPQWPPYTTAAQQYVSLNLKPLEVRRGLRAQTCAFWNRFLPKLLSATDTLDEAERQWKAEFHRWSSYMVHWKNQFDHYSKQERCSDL

Histamine H3 receptor [2] = molecular target: T2, Histamine H3 receptor (Homo sapiens, UniProt Q9Y5N1); assay: Inhibition of human H3R expressed in methylhistamine-induced human H3-bla U2OS cells incubated for 30 mins by beta-lactamase complementation technology; type: cell-based; settings: for pIC50: read-out: IC50; for IC50: u2os
Outline: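 H3-bla U2OS cells co-express human H3R-Gal4-VP16 (TEV site) and β-arrestin/TEV protease with a UAS-β-lactamase reporter. IC50 came from log concentration-inhibition curves. Triplicates, three independent experiments.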

Cholinesterase = Cholinesterase (Mus musculus, UniProt Q03311); assay: Inhibition of mouse plasma BuChE using S-butyrylacetylthiocholine iodide as substrate measured after 30 mins by Ellman's method relative to control; settings: for pIC50: read-out: IC50
[3] = Antioxidant activity assessed as AAPH radical scavenging activity preincubated for 15 mins with fluorescein before AAPH addition and recorded every 2 mins for 160 mins by ORAC-FL assay; type: functional
Outline: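 ORAC-FL assay in 75 mM PBS, pH 7.4. Compound was preincubated with fluorescein (20 nM final) for 15 min at 37 °C, then AAPH (18 mM final) was added. Fluorescence (ex 460/em 520 nm) was read every 2 min for 160 min. Net area under the decay curve, blank-normalized, is expressed as µM Trolox equivalents per µM compound. Duplicates, ≥3 independent assays.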

Acetylcholinesterase = molecular target: T3, Acetylcholinesterase (Mus musculus, UniProt P21836); assay: Inhibition of mouse brain AChE using acetylthiocholine iodide as substrate measured after 30 mins by Ellman's method; settings: for pIC50: read-out: IC50
T3 sequence (P21836 whole entry): T1 sequence (whole entry)

Histamine H3 receptor [4] = molecular target: T2, Histamine H3 receptor; assay: Inhibition of human H3R expressed in methylhistamine-induced human H3-bla U2OS cells at 10 uM incubated for 30 mins by beta-lactamase complementation technology relative to control; type: cell-based
[5] = Cytotoxicity in human SH-SY5Y cells assessed as reduction in cell viability after 72 hrs incubation by MTT assay
BV-2 [6] = assay: Antiinflammatory activity in mouse BV2 cells assessed as reduction in LPS-induced TNF-alpha production at 10 uM pretreated for 1 hr followed by LPS challenge and measured after 24 hrs by ELISA assay; type: functional, cell-based
SH-SY5Y = assay: Neuroprotective activity against copper-induced cytotoxicity in human SH-SY5Y cells expressing APP Swedish mutant assessed as increase in cell viability at 10 uM pre-incubated for 2 hrs followed by copper addition and measured after 24 hrs by MTT assay; type: functional, cell-based
BV-2 [7] = assay: Antiinflammatory activity in mouse BV2 cells assessed as reduction in LPS-induced IL-6 production at 10 uM pretreated for 1 hr followed by LPS challenge and measured after 24 hrs by ELISA assay; type: functional, cell-based

Sequence of Cholinesterase (Q03311 whole entry): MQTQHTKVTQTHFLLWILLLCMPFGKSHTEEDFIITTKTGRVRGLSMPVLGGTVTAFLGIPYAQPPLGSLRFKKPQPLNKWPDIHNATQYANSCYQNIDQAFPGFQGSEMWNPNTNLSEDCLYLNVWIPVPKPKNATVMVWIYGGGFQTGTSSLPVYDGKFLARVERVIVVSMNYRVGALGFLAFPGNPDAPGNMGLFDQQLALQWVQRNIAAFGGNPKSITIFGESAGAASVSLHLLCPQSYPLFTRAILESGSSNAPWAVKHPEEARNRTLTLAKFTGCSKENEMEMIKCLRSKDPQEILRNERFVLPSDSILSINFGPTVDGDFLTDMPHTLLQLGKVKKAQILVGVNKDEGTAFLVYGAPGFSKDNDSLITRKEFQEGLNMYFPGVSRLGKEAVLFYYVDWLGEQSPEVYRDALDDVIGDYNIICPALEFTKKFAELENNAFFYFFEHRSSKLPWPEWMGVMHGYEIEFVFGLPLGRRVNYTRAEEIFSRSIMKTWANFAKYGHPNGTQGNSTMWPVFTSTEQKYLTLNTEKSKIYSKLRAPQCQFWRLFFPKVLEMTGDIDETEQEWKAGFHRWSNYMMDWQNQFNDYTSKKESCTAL
T2 sequence (Q9Y5N1 whole entry, the tested form may be a part): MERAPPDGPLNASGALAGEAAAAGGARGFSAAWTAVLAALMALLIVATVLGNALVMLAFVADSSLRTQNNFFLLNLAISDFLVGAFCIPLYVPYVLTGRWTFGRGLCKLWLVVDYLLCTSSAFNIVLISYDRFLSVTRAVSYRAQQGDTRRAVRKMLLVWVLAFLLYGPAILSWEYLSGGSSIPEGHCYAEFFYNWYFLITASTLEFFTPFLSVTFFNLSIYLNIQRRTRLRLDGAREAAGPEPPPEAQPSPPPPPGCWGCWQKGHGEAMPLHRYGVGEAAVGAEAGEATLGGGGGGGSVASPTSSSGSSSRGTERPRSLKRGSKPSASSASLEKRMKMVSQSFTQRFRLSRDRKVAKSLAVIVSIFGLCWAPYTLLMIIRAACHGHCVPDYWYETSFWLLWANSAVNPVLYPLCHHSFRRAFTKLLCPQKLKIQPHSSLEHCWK

In the case of `O=c1c(-c2ccc(OCCN3CCCCC3)cc2)coc2cc(OCCCCN3CCCCC3)ccc12`, the inhibition [1] was 85.1%, the pIC50 (Histamine H3 receptor [2]) was 6.39 and the pIC50 (Cholinesterase) was 5.60. The Activity [3] was 0.11 equiv/µM, the pIC50 (Acetylcholinesterase) was 6.70 and the inhibition (Histamine H3 receptor [4]) was 72.4%.
`CCN(C)C(=O)Oc1cccc([C@H](C)N(C)C)c1` [RIVASTIGMINE] gave a CC50 at 72 h ([5]; SH-SY5Y cells) of 67.8 µM.
With `COc1ccc(-c2coc3cc(OCCN)ccc3c2=O)cc1.Cl` the inhibition [1] was 16.9%, the IC50 (Histamine H3 receptor [2]) was “Not Active” and the IC50 (Cholinesterase) was “Not Active”. The Activity [3] was 0.08 equiv/µM, the pIC50 (Acetylcholinesterase) was < 4.30 and the inhibition (Histamine H3 receptor [4]) was -6.69%.
`O=c1c(-c2ccc(OCCN3CCCCC3)cc2)coc2cc(OCCN3CCCCC3)ccc12` gave an inhibition [1] of 82.8%, a pIC50 (Histamine H3 receptor [2]) of 5.71 and a pIC50 (Cholinesterase) of 5.53. The Activity [3] was 0.14 equiv/µM, the pIC50 (Acetylcholinesterase) was 6.46 and the inhibition (Histamine H3 receptor [4]) was 71.5%.
`CCN(C)CCCOc1ccc2c(=O)c(-c3ccc(OC)cc3)coc2c1` gave a pIC50 (Histamine H3 receptor [2]) of 6.28, an Activity [3] of 0.12 equiv/µM and a pIC50 (Acetylcholinesterase) of 4.65.
For `COc1ccc(-c2coc3cc(OCCNc4c5c(nc6ccccc46)CCCC5)ccc3c2=O)cc1`, the inhibition [1] was 85.8%, the pIC50 (Histamine H3 receptor [2]) was < 5.00 and the pIC50 (Cholinesterase) was 6.42. It also gave an Activity [3] of 0.01 equiv/µM, a pIC50 (Acetylcholinesterase) of 6.02 and an inhibition (Histamine H3 receptor [4]) of 60.5%.
For `COc1ccc(-c2coc3cc(OCCN4C(=O)c5ccccc5C4=O)ccc3c2=O)cc1`, the inhibition [1] was 11.2%, the IC50 (Histamine H3 receptor [2]) was “Not Active” and the IC50 (Cholinesterase) was “Not Active”. The Activity [3] was 0.01 equiv/µM and the pIC50 (Acetylcholinesterase) was < 4.30.
For `O=c1c(-c2ccc(O)cc2)coc2cc(OCCCCN3CCCCC3)ccc12`, the inhibition [1] was 63.4%, the pIC50 (Histamine H3 receptor [2]) was < 4.30 and the pIC50 (Cholinesterase) was 4.61. It also gave an Activity [3] of 0.88 equiv/µM, a pIC50 (Acetylcholinesterase) of 4.57 and an inhibition (Histamine H3 receptor [4]) of 6.88%.
In the case of `COc1ccc(-c2coc3cc(OCCNC(=O)OC(C)(C)C)ccc3c2=O)cc1`, the inhibition [1] was -0.17%, the IC50 (Histamine H3 receptor [2]) was “Not Active” and the IC50 (Cholinesterase) was “Not Active”. The Activity [3] was 0.05 equiv/µM and the IC50 (Acetylcholinesterase) was “Not Active”.
In the case of `COc1cc2c(cc1OC)C(=O)C(CC1CCN(Cc3ccccc3)CC1)C2` (stereo not given) [DONEPEZIL], the Activity (BV-2 [6]) was “inactive”, the Activity (SH-SY5Y) was “inactive” and the CC50 at 72 h ([5]; sh-sy5y) was 25.1 µM. For the same molecule, the Activity (BV-2 [7]) was “inactive”.
For `COc1ccc(-c2coc3cc(OCCOCCN4CCCCC4)ccc3c2=O)cc1`, the inhibition [1] was 35%, the pIC50 (Histamine H3 receptor [2]) was < 4.30 and the pIC50 (Cholinesterase) was < 4.30. For the same molecule, the Activity [3] was 0.01 equiv/µM, the pIC50 (Acetylcholinesterase) was < 4.30 and the inhibition (Histamine H3 receptor [4]) was 30.3%.
With `CCN(C)CCCCOc1ccc2c(=O)c(-c3ccc(OC)cc3)coc2c1` the pIC50 (Histamine H3 receptor [2]) was 6.37, the Activity [3] was 0.11 equiv/µM and the pIC50 (Acetylcholinesterase) was 5.02.
With `O=c1c(-c2ccc(OCCN3CCCCC3)cc2)coc2cc(OCCN3CCCC3)ccc12` the pIC50 (Histamine H3 receptor [2]) was 5.68, the pIC50 (Cholinesterase) was 5.34 and the Activity [3] was 0.14 equiv/µM. For the same molecule, the pIC50 (Acetylcholinesterase) was 6.15.
Molecule `S=C(NC1CCCCC1)N1CCC(c2cnc[nH]2)CC1` [THIOPERAMIDE] has a CC50 at 72 h ([5]; SH-SY5Y cells) of 85.8 µM and an inhibition (Histamine H3 receptor [4]) of 71.1%.
With `COc1ccc(-c2coc3cc(OCCNC4CCCCC4)ccc3c2=O)cc1` the inhibition [1] was 73.7%, the pIC50 (Histamine H3 receptor [2]) was < 4.30 and the pIC50 (Cholinesterase) was 4.67. It also gave an Activity [3] of 0.01 equiv/µM, a pIC50 (Acetylcholinesterase) of 5.30 and an inhibition (Histamine H3 receptor [4]) of 41%.
Work on `COc1ccc(-c2coc3cc(OCCCCN4CCCCC4)ccc3c2=O)cc1` yielded a pIC50 (Histamine H3 receptor [2]) of 6.14, a pIC50 (Cholinesterase) of 5.05 and an Activity [3] of 0.07 equiv/µM. The pIC50 (Acetylcholinesterase) was 5.40.
For `COc1ccc(-c2coc3cc(OCCNC4CCCC4)ccc3c2=O)cc1`, the inhibition [1] was 78.5%, the pIC50 (Histamine H3 receptor [2]) was < 4.30 and the pIC50 (Cholinesterase) was 5.22. It also gave an Activity [3] of 0.01 equiv/µM, a pIC50 (Acetylcholinesterase) of 5.35 and an inhibition (Histamine H3 receptor [4]) of 47.1%.
For `Cc1c(C)c2c(c(C)c1O)CCC(C)(C(=O)O)O2` (stereo not given), the Activity [3] was 1 equiv/µM.
